The species entered for test [1] is Rattus norvegicus. Briefly: Evaluated in the two-lever drug discrimination assay in DOI trained rats to assess hallucinogenic-like activity (95% confidence intervals). Type of test: functional. In a few lines: (§1)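 Rats trained (FR50, 15-min sessions) to discriminate ip training drug from saline: LSD 0.08 mg/kg (186 nmol/kg), DOI 0.4 mg/kg (1.12 µmol/kg) or LY293284 0.025 mg/kg (75 nmol/kg), in 0.9% saline. Test drugs given ip 30 min (or 15 min) before extinction sessions. At least three doses, at least eight rats per dose. Scored quantally as %SDL. ED50 and 95% CI by Litchfield–Wilcoxon.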

For test [2], the species on record is Rattus norvegicus. Briefly: Evaluated in the two-lever drug discrimination assay in LSD trained rats to assess hallucinogenic-like activity (95% confidence intervals). Type of test: functional. The method in brief:
as §1

In test [3] the target is T1, 5-hydroxytryptamine receptor 2A (Rattus norvegicus, UniProt P14842). Briefly: Evaluated for the binding constant at [125I]-DOI-labeled rat 5-hydroxytryptamine 2A receptor. In a few lines: (§2)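 Competition binding with membranes from harvested cells. Rat 5-HT2A or 5-HT2C receptors were expressed in NIH3T3 cells and labelled with 0.20 nM [125I]DOI. […] Buffer was 50 mM Tris, 0.5 mM EDTA, 10 mM MgCl2, pH 7.4. Incubation ran 60 min at 25 °C, then filtration and counting. Ten concentrations were run in duplicate, n = 3-5. Ki was obtained by Cheng–Prusoff.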
T1 sequence (P14842 whole entry): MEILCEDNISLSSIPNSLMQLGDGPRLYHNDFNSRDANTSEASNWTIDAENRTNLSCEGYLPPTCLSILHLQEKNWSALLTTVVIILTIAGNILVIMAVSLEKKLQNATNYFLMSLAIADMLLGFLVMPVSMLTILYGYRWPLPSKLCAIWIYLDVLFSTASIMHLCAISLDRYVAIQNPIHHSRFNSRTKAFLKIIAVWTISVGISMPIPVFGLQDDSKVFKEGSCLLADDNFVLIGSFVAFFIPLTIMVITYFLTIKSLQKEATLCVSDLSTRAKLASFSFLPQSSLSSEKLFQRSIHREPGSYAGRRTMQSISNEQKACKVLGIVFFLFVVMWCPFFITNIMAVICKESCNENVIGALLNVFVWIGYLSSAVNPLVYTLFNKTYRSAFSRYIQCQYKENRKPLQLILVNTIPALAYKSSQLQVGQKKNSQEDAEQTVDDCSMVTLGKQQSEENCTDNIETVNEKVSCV

The target in test [4] is T2, 5-hydroxytryptamine receptor 1A (Homo sapiens, UniProt P08908).
T2 sequence (P08908 whole entry): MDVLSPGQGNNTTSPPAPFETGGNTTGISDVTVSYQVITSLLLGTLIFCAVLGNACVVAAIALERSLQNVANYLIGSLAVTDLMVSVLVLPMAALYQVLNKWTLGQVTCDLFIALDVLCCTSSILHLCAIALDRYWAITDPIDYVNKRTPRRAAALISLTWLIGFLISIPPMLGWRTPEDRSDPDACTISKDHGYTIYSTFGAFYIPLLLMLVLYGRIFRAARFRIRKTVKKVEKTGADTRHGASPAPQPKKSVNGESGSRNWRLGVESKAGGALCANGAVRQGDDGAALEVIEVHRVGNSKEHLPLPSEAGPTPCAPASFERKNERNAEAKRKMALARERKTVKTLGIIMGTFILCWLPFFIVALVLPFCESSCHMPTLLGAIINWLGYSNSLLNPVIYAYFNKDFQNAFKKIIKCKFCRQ
Briefly: Evaluated for the binding constant at [3H]8-OH-DPAT-labeled human 5-hydroxytryptamine 1A receptor.

In test [5] the target is 5-hydroxytryptamine receptor 2A (Rattus norvegicus) (UniProt P14842). Briefly: Intrinsic activity was determined at 5-hydroxytryptamine 2A receptor which is percentage response given compared with the response produced by 10 uM serotonin. The method in brief: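 Cells were pretreated 15 min with 10 µM pargyline and 10 mM LiCl, then exposed to agonist for 30 min at 37 °C. Inositol phosphates were separated on Dowex-1 and counted. EC50 was taken for PI turnover. Intrinsic activity is the response relative to 10 µM serotonin. Repeated 3-4 times.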
Chain of 5-hydroxytryptamine receptor 2A (Rattus norvegicus) (P14842 whole entry): as the sequence (P14842 whole entry) above

In test [6] the test system is Rattus norvegicus. Briefly: Maximum percentage of DOI-trained rats responding on the training drug lever at 4 umol/kg. Type of test: functional. The method in brief:
as §1

Test [7] addresses T3, 5-hydroxytryptamine receptor 2C (Rattus norvegicus, UniProt P08909).
T3 sequence (P08909 whole entry): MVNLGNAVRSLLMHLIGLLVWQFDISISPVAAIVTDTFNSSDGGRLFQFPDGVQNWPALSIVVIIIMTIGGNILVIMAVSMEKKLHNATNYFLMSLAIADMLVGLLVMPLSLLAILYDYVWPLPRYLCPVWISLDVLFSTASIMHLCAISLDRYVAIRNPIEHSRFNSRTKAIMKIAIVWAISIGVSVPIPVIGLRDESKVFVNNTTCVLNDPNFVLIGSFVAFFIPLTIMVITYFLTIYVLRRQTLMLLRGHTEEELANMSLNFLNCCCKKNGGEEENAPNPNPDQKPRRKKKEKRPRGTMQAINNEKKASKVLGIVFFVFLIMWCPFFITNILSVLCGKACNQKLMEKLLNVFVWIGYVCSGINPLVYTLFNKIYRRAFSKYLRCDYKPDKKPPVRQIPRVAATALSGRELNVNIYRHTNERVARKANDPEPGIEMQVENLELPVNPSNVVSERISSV
Briefly: Evaluated for the binding constant at [125I]-DOI-labeled rat 5-hydroxytryptamine 2C receptor. The method in brief:
as §2

Test [8] has as its target T1, 5-hydroxytryptamine receptor 2A. Briefly: Evaluated for the effective concentration at [125I]-DOI-labeled rat 5-hydroxytryptamine 2A receptor.
Test [9] has as its target T4, 5-hydroxytryptamine receptor 1A (Rattus norvegicus) (UniProt P19327).
T4 sequence (whole entry): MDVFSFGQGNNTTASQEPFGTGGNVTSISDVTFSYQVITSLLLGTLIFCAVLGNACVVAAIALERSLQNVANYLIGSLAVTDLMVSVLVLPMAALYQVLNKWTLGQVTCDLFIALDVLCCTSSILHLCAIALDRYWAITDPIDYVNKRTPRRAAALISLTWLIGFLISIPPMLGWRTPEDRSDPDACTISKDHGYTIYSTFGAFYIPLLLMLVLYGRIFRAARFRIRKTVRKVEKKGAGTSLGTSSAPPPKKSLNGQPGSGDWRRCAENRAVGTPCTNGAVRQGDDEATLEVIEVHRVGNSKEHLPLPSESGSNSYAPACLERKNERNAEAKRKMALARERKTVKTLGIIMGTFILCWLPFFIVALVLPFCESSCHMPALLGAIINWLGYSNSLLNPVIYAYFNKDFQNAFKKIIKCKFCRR
Briefly: Evaluated for the 5-hydroxytryptamine 1A receptor agonist activity in LY-293284 trained rats. Type of test: functional. In a few lines: as §1

In test [10] the target is T2, 5-hydroxytryptamine receptor 1A. Briefly: EC50 for inhibition of 50 uM forskolin-stimulated cAMP accumulation against 5-hydroxytryptamine 1A receptor. Type of test: functional.
In test [11] the test system is Rattus norvegicus. Briefly: Maximum percentage of DOI-trained rats responding on the training drug lever at 8 umol/kg. Type of test: functional. The method in brief: as §1
Test [12] has as its system Rattus norvegicus. Briefly: Maximum percentage of LSD-trained rats responding on the training drug lever at 8 umol/kg. Type of test: functional. In a few lines:
as §1

Test [13] has as its target T2, 5-hydroxytryptamine receptor 1A. Briefly: Evaluated for the binding constant at [3H]8-OH-DPAT-labeled human 5-hydroxytryptamine 1A receptor receptor.
The test system of test [14] is Rattus norvegicus. Briefly: Maximum percentage of LSD-trained rats responding on the training drug lever at 2 umol/kg. Type of test: functional. In a few lines:
as §1

Test [15] deals with Rattus norvegicus. Briefly: Maximum percentage of DOI-trained rats responding on the training drug lever at 1 umol/kg. Type of test: functional. The method in brief:
as §1

The structures appear in SMILES notation.

Broadly, the ED50 is the dose that gives a 50% effect, or the effect in half of the subjects. Higher therefore signals a need for a large dose. As for `CCN(CC)C(=O)[C@@H]1C=C2c3cccc4[nH]cc(c34)C[C@H]2N(C)C1` [LYSERGIDE], the ED50 in the test filed under Rattus norvegicus [1] worked out at 0.014 µmol/kg; in the test filed under Rattus norvegicus [2] it was 0.037 µmol/kg.
Broadly, the Ki is a measure of affinity in units of concentration, obtained from inhibition or displacement. Read a low Ki as higher affinity. The term EC50 denotes the concentration that produces a half-maximal response. A low value points to higher potency in that assay. For the compound `COc1cc2c(CCN(C)C)c[nH]c2cc1F`, the values for the Ki in [3], in test [4] and in test [7] were 33 nM, 84.5 nM and 19 nM, respectively. For the same compound, the ED50 in the test filed under Rattus norvegicus [2] was 4.72 µmol/kg; in the test on Rattus norvegicus [6], 50 µmol/kg. Besides, the Intrinsic activity in test [5] worked out at 110%. This compound showed an EC50 in [8] of 7900 nM.
Compound `CCCN(CCC)C1CCc2cccc(O)c2C1` (centres undefined) registered an ED50 in test [9] of 0.099 µmol/kg.
In the case of `CCN(CC)CCc1c[nH]c2ccc(OC)cc12`, the figures for the EC50 in test [10] and in [8] were 22 nM and 2390 nM, respectively. For the same compound, the Ki in test [3] came to 42 nM; in test [4], 1.7 nM; in test [7], 16 nM. This compound returned a median effective dose (ED50) in the test listed under Rattus norvegicus [2] of 1.49 µmol/kg. The Intrinsic activity in test [5] was found to be 99%.
On to `CN(C)CCc1c[nH]c2cc(F)cc(O)c12`, for which the Ki amounted to 114 nM in [4] and 7.4 nM in test [7]. In [5], the Intrinsic activity turned out to be 85%. This compound came in with an EC50 in test [8] of 2600 nM.
Consider `CCN(CC)CCc1c[nH]c2cc(F)ccc12`, for which the figures for the ED50 in the test on Rattus norvegicus [11] and in the test with Rattus norvegicus [12] were 33 µmol/kg and 40 µmol/kg, respectively. Besides, the results for the EC50 in [10] and in test [8] were 3700 nM and 33900 nM, respectively. Also, the Ki in test [3] stood at 145 nM; in [4], 256 nM; in [7], 210 nM. Besides, the Intrinsic activity in [5] amounted to 63%.
`COc1cc(CC(C)N)c(OC)cc1I` (centres undefined): the ED50 in the test filed under Rattus norvegicus [1] came out at 0.3 µmol/kg; in the test filed under Rattus norvegicus [2], 0.27 µmol/kg.
For `CN(C)CCc1c[nH]c2c(F)ccc(O)c12`, the ED50 in the test on Rattus norvegicus [12] is 63 µmol/kg. The Ki came out at 120 nM in [13], 13 nM in test [3] and 5.4 nM in [7]. Moreover, in test [5], the Intrinsic activity stood at 76%. The compound further returned an EC50 in test [8] of 4920 nM.
As for `CCN(CC)CCc1c[nH]c2ccccc12`, the figures for the EC50 in [10] and in test [8] were 680 nM and 5370 nM, respectively. Moreover, the Ki was found to be 133 nM in [3], 47 nM in test [4] and 104 nM in test [7]. The same compound displayed an ED50 in the test filed under Rattus norvegicus [2] of 2.53 µmol/kg. Further, the Intrinsic activity in [5] came to 82%.
Take `CCCN(CCC)C1Cc2c[nH]c3ccc(C(C)=O)c(c23)C1` (centres undefined) [LY-293284]: in [10], a half-maximal response (EC50) required 0.13 nM. Besides, it took a dose of 0.031 µmol/kg to reach the 50% effect level in [9] (ED50).
For the compound `COc1ccc2[nH]cc(CCN(C)C)c2c1F`, the EC50 in [10] worked out at 0.93 nM; in test [8] it was 18100 nM. Moreover, the ED50 in the test with Rattus norvegicus [14] turned out to be 22 µmol/kg; with Rattus norvegicus [15], 66 µmol/kg; in test [9] it was 0.17 µmol/kg. The results for the Ki in [3] and in [7] were 122 nM and 55 nM, respectively. Also, the Intrinsic activity in [5] amounted to 88%.

Source of the values: ChEMBL document CHEMBL1133543, “Effect of ring fluorination on the pharmacology of hallucinogenic tryptamines” (J Med Chem, 2000).
